According to ChEMBL document CHEMBL1156453, “Cellular characterization of a novel focal adhesion kinase inhibitor” (J Biol Chem, 2007):
pIC50: −log10 of the molar value. Activity calls are given as the source filed them. No cut-off for these calls is given here.

Experiments:
NIH3T3 [1] = experiment: Inhibition of focal adhesion turnover in wounded mouse NIH3T3 cells expressing GFP-paxillin assessed as decrease in rate of disassembly by TIRF microscopy; assay type: functional, cell-based
[2] = molecular target: Cyclin-dependent kinase 1/cyclin B1 (Homo sapiens, UniProt P06493); experiment: Inhibition of human CDK1/cyclinB; assay type: protein-complex assay
Sequence of Cyclin-dependent kinase 1/cyclin B1 (P06493 whole entry): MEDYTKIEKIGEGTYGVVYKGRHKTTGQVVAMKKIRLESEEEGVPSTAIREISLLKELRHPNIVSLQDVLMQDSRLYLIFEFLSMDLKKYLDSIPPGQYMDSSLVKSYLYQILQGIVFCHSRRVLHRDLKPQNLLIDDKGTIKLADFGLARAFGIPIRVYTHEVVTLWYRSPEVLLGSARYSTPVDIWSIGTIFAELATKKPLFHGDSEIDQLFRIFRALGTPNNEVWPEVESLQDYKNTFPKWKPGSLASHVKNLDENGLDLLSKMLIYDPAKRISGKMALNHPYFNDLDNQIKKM
Sequence of Cyclin-dependent kinase 1/cyclin B1 (P14635 whole entry, further chain): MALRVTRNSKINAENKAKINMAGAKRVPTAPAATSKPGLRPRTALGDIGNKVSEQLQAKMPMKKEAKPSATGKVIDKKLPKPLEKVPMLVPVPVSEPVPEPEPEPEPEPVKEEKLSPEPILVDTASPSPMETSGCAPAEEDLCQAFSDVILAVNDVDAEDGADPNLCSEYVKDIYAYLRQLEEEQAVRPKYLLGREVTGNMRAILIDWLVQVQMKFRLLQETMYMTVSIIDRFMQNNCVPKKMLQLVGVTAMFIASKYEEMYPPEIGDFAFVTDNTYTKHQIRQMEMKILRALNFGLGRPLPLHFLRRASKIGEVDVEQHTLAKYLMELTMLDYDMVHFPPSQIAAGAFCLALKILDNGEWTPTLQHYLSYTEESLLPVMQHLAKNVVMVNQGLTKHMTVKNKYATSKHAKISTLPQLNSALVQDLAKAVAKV

[3] = molecular target: Epidermal growth factor receptor (Homo sapiens) (UniProt P00533); experiment: Inhibition of human EGFR at 1 uM
[4] = molecular target: Cyclin-dependent kinase 2 (Homo sapiens) (UniProt P24941); experiment: Inhibition of human CDK2/cyclinE at 1 uM
[5] = molecular target: Protein kinase C theta type (Homo sapiens) (UniProt Q04759); experiment: Inhibition of PKCtheta at 1 uM
Sequence of Protein kinase C theta type (Homo sapiens) (Q04759 whole entry, looked up): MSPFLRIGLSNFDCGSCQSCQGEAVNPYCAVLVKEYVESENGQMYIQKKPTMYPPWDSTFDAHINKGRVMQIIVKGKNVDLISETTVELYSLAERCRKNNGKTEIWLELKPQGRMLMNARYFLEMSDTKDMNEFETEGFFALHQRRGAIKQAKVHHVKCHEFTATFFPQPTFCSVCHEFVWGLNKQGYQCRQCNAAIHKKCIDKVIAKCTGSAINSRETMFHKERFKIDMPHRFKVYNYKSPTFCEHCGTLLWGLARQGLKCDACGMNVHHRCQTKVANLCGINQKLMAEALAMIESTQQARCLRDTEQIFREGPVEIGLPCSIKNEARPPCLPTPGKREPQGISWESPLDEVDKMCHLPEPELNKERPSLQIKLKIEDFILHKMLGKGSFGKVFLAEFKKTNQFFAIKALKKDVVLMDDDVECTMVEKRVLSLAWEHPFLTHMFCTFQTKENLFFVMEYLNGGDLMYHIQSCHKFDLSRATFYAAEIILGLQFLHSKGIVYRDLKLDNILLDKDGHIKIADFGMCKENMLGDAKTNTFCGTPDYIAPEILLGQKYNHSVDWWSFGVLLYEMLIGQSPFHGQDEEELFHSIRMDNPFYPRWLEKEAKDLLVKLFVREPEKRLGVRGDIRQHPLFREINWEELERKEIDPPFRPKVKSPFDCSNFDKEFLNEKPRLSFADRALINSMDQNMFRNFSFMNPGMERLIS

[6] = Inhibition of cell migration of rat REF52 cells assessed as reduction in rate of movement of cell into wound at 10 uM by wound healing assay in presence of 10% serum; assay type: functional; design: scale not given: the % may be the effect or the level left
NIH3T3 [7] = experiment: Inhibition of focal adhesion turnover in wounded mouse NIH3T3 cells expressing GFP-paxillin assessed as average adhesion life-time at 10 uM by TIRF microscopy; assay type: functional
[8] = molecular target: Proto-oncogene tyrosine-protein kinase Src (Homo sapiens) (UniProt P12931); experiment: Inhibition of human cSRC at 1 uM
[9] = Inhibition of cell migration of rat REF52 cells assessed as reduction in rate of movement of cell into wound at 1 uM by wound healing assay in presence of 10% serum; assay type: functional; design: scale not given: the % may be the effect or the level left
In short: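 Confluent REF52 monolayers wounded with a pipette tip, with inhibitor added at wounding. Starting 1 h later, cells filmed for 9 h at 37 °C by DIC time-lapse microscopy. Nuclei of single cells tracked, and speed taken as track length divided by total movie time.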

[10] = molecular target: Inhibitor of nuclear factor kappa-B kinase subunit beta (Homo sapiens) (UniProt O14920); experiment: Inhibition of human IKK-beta at 1 uM
Sequence of Inhibitor of nuclear factor kappa-B kinase subunit beta (Homo sapiens) (O14920 whole entry): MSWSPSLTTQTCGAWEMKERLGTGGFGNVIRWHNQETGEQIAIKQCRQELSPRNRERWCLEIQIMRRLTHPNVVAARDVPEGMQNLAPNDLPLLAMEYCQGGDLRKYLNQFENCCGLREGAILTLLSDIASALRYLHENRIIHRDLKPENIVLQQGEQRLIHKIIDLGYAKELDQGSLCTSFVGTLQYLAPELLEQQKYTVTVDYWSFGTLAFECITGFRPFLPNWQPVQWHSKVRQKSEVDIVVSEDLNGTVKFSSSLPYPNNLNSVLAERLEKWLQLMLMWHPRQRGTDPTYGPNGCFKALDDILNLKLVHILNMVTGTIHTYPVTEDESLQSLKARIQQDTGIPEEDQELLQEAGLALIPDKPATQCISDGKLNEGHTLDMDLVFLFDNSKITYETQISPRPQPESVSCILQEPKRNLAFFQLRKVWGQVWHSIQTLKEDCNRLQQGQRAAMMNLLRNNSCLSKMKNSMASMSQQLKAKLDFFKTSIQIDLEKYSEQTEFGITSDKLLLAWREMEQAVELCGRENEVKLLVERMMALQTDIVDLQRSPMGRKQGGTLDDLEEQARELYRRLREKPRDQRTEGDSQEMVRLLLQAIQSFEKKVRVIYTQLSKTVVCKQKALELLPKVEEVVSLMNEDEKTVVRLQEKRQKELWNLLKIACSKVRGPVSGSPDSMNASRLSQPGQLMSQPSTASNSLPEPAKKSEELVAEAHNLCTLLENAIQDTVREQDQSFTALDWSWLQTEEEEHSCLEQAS

[11] = Inhibition of 10% serum-stimulated cell migration of rat REF52 cells at 10 uM pretreated for 30 mins measured after 6 hrs by transwell assay relative to control; assay type: functional
In short: (§1)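 Modified Boyden transwell, 8-μm pores. REF52 cells (1 × 10⁵) pretreated 30 min with inhibitor, which stayed in both chambers. Attractant was 10% FBS in the lower chamber, or membrane underside coated with 1.5 μg/ml fibronectin overnight at 4 °C under serum-free DMEM. Migration 6 h at 37 °C. Underside cells fixed, crystal-violet stained and counted in four fields. Triplicates normalized to untreated control; ANOVA then t-tests.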

[12] = molecular target: RAC-alpha serine/threonine-protein kinase (Homo sapiens) (UniProt P31749); experiment: Inhibition of AKT at 1 uM
Sequence of RAC-alpha serine/threonine-protein kinase (Homo sapiens) (P31749 whole entry): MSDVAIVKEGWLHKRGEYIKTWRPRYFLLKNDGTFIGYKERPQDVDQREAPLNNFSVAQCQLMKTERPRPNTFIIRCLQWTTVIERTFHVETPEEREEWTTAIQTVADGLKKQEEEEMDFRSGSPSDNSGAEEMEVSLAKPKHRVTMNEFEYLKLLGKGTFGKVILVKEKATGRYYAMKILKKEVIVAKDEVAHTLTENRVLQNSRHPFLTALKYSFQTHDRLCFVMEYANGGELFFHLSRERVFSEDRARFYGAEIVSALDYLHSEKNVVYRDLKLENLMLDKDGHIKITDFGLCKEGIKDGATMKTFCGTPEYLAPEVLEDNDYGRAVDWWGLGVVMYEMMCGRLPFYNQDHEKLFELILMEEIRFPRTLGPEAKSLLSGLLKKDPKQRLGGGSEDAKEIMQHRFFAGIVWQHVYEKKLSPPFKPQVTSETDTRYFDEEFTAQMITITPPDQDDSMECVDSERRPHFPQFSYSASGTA

[13] = molecular target: Mitogen-activated protein kinase 8 (Homo sapiens) (UniProt P45983); experiment: Inhibition of human JNK1alpha1 at 1 uM
Sequence of Mitogen-activated protein kinase 8 (Homo sapiens) (P45983 whole entry): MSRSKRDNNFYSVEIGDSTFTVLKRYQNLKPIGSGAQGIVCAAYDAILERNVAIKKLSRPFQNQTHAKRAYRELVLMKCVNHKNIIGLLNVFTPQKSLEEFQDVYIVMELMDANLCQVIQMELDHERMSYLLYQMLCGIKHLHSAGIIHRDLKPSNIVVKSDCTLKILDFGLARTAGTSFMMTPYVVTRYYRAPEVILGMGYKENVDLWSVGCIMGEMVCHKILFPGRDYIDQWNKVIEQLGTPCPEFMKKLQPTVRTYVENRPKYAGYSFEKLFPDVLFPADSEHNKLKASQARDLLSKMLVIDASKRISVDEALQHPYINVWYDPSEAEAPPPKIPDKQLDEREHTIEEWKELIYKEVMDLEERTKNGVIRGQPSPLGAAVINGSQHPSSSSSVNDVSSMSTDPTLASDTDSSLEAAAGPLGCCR

Focal adhesion kinase 1 = Focal adhesion kinase 1 (Homo sapiens, UniProt Q05397); experiment: Inhibition of FAK Tyr397 phosphorylation in human SKOV3 cells after 60 mins by Western blot analysis
[14] = molecular target: CDK6/cyclin D3 (Homo sapiens) (UniProt P30281+Q00534); experiment: Inhibition of human CDK6/cyclinD3 at 1 uM; assay type: protein-complex assay
[15] = molecular target: Dual specificity mitogen-activated protein kinase kinase 6 (Homo sapiens) (UniProt P52564); experiment: Inhibition of MKK6 at 1 uM
Sequence of Dual specificity mitogen-activated protein kinase kinase 6 (Homo sapiens) (P52564 whole entry): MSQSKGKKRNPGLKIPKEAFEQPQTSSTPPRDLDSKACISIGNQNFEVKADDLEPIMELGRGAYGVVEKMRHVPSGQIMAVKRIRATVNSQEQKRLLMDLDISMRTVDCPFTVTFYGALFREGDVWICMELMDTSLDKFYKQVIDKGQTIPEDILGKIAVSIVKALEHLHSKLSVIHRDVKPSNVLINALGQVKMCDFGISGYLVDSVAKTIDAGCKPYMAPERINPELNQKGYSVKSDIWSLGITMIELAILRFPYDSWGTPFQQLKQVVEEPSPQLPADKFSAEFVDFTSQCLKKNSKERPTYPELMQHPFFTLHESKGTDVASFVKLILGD

PC-3 [16] = experiment: Cell number in human PC3 cells at 10 uM after 3 days as % of control; details: PC-3, 72 h
NIH3T3 [17] = experiment: Inhibition of focal adhesion turnover in wounded mouse NIH3T3 cells expressing GFP-paxillin assessed as average adhesion life-time at 1 uM by TIRF microscopy; assay type: functional
[18] = molecular target: Protein-tyrosine kinase 2-beta (Homo sapiens, UniProt Q14289); experiment: Inhibition of Pyk2
In short: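 Recombinant Pyk2 was run in parallel with the FAK kinase assay. That assay measures phosphorylation of a poly(Glu/Tyr) (4:1) substrate in an ELISA read with anti-phosphotyrosine (PY20) and an HRP secondary. Compounds were serially diluted at ½-log steps from a 1 μm top concentration, each concentration was run in triplicate, and IC50 was fitted by the Hill slope model.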

[19] = Inhibition of MKK at 1 uM
In short: (§2)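 Recombinant kinases were screened in a commercial profiling panel with the compound at a single concentration of 1 μM. The read-out is percent inhibition of each enzyme's kinase activity.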

[20] = molecular target: Protein kinase C alpha type (Homo sapiens) (UniProt P17252); experiment: Inhibition of human PKCalpha at 1 uM
[21] = molecular target: Cyclin-dependent kinase 1/cyclin B1 (Homo sapiens) (UniProt P06493+P14635); experiment: Inhibition of human CDK1/cyclinB at 1 uM; assay type: protein-complex assay; in short: as §2
Sequence of Cyclin-dependent kinase 1/cyclin B1 (Homo sapiens) (P06493 whole entry, looked up): as the sequence (P06493 whole entry) above
Sequence of Cyclin-dependent kinase 1/cyclin B1 (Homo sapiens) (P14635 whole entry, looked up): as the sequence (P14635 whole entry, further chain) above

[22] = Inhibition of 10% serum-stimulated cell migration of rat REF52 cells at 1.0 uM pretreated for 30 mins measured after 6 hrs by transwell assay relative to control; assay type: functional; in short: as §1
[23] = molecular target: Tyrosine-protein kinase Lck (Homo sapiens) (UniProt P06239); experiment: Inhibition of LCK at 1 uM
Sequence of Tyrosine-protein kinase Lck (Homo sapiens) (P06239 2-509 limits assumed): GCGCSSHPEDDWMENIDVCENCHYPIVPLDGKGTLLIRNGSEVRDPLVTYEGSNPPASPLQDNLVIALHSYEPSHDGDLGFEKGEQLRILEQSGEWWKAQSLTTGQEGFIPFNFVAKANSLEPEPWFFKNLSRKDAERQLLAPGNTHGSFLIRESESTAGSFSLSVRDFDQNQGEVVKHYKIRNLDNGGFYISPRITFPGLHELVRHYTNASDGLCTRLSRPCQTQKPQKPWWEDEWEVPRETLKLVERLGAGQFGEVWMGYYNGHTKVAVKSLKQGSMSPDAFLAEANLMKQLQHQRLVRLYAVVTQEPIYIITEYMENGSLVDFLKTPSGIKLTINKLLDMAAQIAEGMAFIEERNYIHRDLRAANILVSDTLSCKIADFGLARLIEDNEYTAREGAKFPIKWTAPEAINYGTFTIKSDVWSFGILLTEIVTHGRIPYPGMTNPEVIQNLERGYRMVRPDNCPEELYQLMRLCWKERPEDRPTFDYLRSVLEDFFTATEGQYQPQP

[24] = molecular target: Paxillin (Rattus norvegicus) (UniProt Q66H76); experiment: Induction of paxillin organization loss in focal adhesion in rat REF52 cells at 3 uM after 1 hr by immunostaining; assay type: cell-based
In short: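 REF52 cells held in suspension 30 min to 1 h without serum with inhibitor, then plated on 5 μg/ml fibronectin-coated coverslips for 60 min with inhibitor still present. Cells fixed in 4% paraformaldehyde, permeabilized with Triton X-100 and immunostained for paxillin and phospho-FAK Tyr397. Imaged by fluorescence microscopy, 60× objective.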

[25] = Inhibition of ACK at 1 uM; in short: as §2
[26] = Cell number in rat REF52 cells at 1 uM after 3 days as % of control; details: REF52, 72 h
[27] = molecular target: Phosphatidylinositol 4,5-bisphosphate 3-kinase catalytic subunit gamma isoform (Homo sapiens) (UniProt P48736); experiment: Inhibition of human PI3-Kgamma at 1 uM
PC-3 [28] = experiment: Induction of apoptosis in human PC3 cells attached in serum containing medium assessed as histone accumulation after 24 hrs by ELISA
[29] = molecular target: Cyclin-dependent kinase 7 (Homo sapiens, UniProt P50613); experiment: Inhibition of human CDK7/cyclinH/MAT1 at 1 uM; in short: as §2
REF52 = experiment: Induction of apoptosis in attached rat REF52 cells assessed as histone accumulation after 24 hrs by ELISA; assay type: functional, cell-based
In short: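 Attached cells in serum-containing medium treated with inhibitor at the indicated concentrations, 24 h for REF52 and PC3, 16 h for MDCK, then lysed. Free histones in lysates measured by cell death detection ELISA, in duplicate. Untreated adherent cells were the negative control. Cells suspended 16–24 h in serum-free medium were the positive control. One of three experiments shown.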

[30] = molecular target: Tyrosine-protein kinase ABL1 (Homo sapiens) (UniProt P00519); experiment: Inhibition of human Abl at 1 uM
Homo sapiens = species: Homo sapiens; experiment: Inhibition of human PKBalpha at 1 uM; in short: as §2
[31] = molecular target: Glycogen synthase kinase-3 beta (Homo sapiens, UniProt P49841); experiment: Inhibition of human GSK3-beta at 1 uM; in short: as §2

CS(=O)(=O)c1cccc(CNc2nc(Nc3ccc4c(c3)CCC(=O)N4)ncc2C(F)(F)F)c1
Activity (NIH3T3 [1]): Active
pIC50 [2]: 6.31
inhibition [3]: 0%
inhibition [4]: 44%
inhibition [5]: 36%
Activity [6]: 60%
Time (NIH3T3 [7]): 42 min
inhibition [8]: 1%
Activity [9]: 27%
inhibition [10]: 56%
Activity [11]: 0.3
inhibition [12]: 0%
inhibition [13]: 4%
pIC50 (Focal adhesion kinase 1): 7.30
inhibition [14]: 15%
inhibition [15]: 16%
level, % of control at 10 µM (PC-3 [16]): 17%
Time (NIH3T3 [17]): 33.1 min
pIC50 [18]: < 6.00
inhibition [19]: 48%
inhibition [20]: 12%
inhibition [21]: 77%
Activity [22]: 1
inhibition [23]: 0%
Activity [24]: Active
inhibition [25]: 29%
level, % of control at 1 µM [26]: 141%
inhibition [27]: 0%
Activity (PC-3 [28]): inactive
inhibition [29]: 86%
Activity (REF52): inactive
inhibition [30]: 8%
inhibition (Homo sapiens): 13%
inhibition [31]: 64%
